Active and inactive are the calls of the source. The calls are words filed in the database; no cut-off is given here.
Key:
BV-2 [1] = assay: Cytotoxicity against mouse BV-2 cells at 20 uM measured after 24 hrs by MTT assay; type: cell-based; details: bv-2, 24 h
In short: (§1)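 Cells in high-glucose DMEM with 10% FBS, 5% CO₂, 37 °C, seeded 3000–5000/well, exposed to compound 24 h. MTT (0.5 mg/mL) 4 h, formazan dissolved in DMSO, absorbance 570 nm (reference 630 nm). Viability as percent of untreated control; mean ± SD, three independent experiments.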

BV-2 [2] = assay: Antiinflammatory activity in mouse BV-2 cells assessed as inhibition of LPS-induced NO production at 10 uM pretreated with compound for 1 hr followed by LPS stimulation and measured after 18 hrs by Griess assay relative to control; type: functional; details: time 19 hrs
In short: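 BV2 microglia grown in high-glucose DMEM with 10% FBS, seeded at 3 × 10^4 cells/well, preincubated with compound 1 h, then LPS (final 1 µg/ml) for 18 h. Supernatant mixed with equal volume Griess reagent, 10 min at 25 °C, absorbance 540 nm. Inhibition = (F_L−F_C)/(F_L−F₀) × 100. Mean ± SD, three independent experiments.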

Rattus norvegicus [3] = assay: Cognitive enhancing effect in Sprague-Dawley rat model of OA-induced dementia assessed as increase in number of platform crossing at 10 mg/kg, ip administered for 7 days by Morris water maze test; type: functional, organism-based; details: time 7.0 day
In short: (§2)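 Male SD rats (n = 8/group), ip dosing at 5 or 10 mg/kg in saline with 8% DMSO and 1% Tween-80 for 7 days, then OA (300 ng in 1.5 μL saline) microinjected into right dorsal hippocampus. Dosing continued 7 days after OA. Morris water maze: 5 training days recording escape latency, distance and swim speed; day-6 probe trial, platform removed, 60 s search, quadrant time and crossings counted. Two-way ANOVA versus model; SEM.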

[4] = Acute toxicity in Sprague-Dawley rat model of OA-induced dementia assessed as mortality at 5 to 10 mg/kg, ip administered for 7 days; type: organism-based; details: in vivo, 168 h, dose 5-10 mg/kg, time 7 day
In short: (§3)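 Adult male SD rats (260-280 g), n = 8 per group. Compound given ip at 5 or 10 mg/kg daily for 7 days in saline with 8% DMSO and 1% Tween-80 cosolvent; controls got vehicle. Okadaic acid (300 ng in 1.5 μL saline) then injected stereotaxically into right dorsal hippocampus under isoflurane, and ip dosing continued 7 more days. Body weight recorded throughout; swimming speed recorded in Morris water maze.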

Homo sapiens [5] = species: Homo sapiens; assay: Inhibition of acetyl-PHF6 amide self-aggregation (unknown origin) in pH 7.4 phosphate buffer assessed as decrease in absorbance intensity at 10 uM and 25 degreeC measured immediately after 10 sec vibration per minute for 120 mins under shaking condition by circular dichroism spectroscopy
In short: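 Fresh samples of 100 μM AcPHF6 with 10 μM compound (≤0.1% DMSO) in 50 mM phosphate buffer pH 7.4. 10 s vibration per minute at 25 °C over 120 min. Spectra 260–200 nm, 1 mm quartz cell, 1 nm bandwidth, 50 nm/min scan. Solvent and compound contributions subtracted, converted to Δε per residue, Savitzky-Golay smoothed.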

Homo sapiens [6] = species: Homo sapiens; assay: Inhibition of acetyl-PHF6 amide self-aggregation (unknown origin) in pH 7.4 phosphate buffer assessed as appearance of dot like structure with <5 nm at 20 uM and 25 degreeC measured after 10 mins by phosphotungstic acid staining based TEM analysis
[7] = molecular target: Microtubule-associated protein tau (Homo sapiens) (UniProt P10636); assay: Inhibition of heparin-induced recombinant full length His-tagged 2N4R tau self-aggregation (unknown origin) expressed in Escherichia coli BL21 (DE3) at 10 uM measured after 6 mins by ThT fluorescence assay
Sequence of Microtubule-associated protein tau (Homo sapiens) (P10636 whole entry): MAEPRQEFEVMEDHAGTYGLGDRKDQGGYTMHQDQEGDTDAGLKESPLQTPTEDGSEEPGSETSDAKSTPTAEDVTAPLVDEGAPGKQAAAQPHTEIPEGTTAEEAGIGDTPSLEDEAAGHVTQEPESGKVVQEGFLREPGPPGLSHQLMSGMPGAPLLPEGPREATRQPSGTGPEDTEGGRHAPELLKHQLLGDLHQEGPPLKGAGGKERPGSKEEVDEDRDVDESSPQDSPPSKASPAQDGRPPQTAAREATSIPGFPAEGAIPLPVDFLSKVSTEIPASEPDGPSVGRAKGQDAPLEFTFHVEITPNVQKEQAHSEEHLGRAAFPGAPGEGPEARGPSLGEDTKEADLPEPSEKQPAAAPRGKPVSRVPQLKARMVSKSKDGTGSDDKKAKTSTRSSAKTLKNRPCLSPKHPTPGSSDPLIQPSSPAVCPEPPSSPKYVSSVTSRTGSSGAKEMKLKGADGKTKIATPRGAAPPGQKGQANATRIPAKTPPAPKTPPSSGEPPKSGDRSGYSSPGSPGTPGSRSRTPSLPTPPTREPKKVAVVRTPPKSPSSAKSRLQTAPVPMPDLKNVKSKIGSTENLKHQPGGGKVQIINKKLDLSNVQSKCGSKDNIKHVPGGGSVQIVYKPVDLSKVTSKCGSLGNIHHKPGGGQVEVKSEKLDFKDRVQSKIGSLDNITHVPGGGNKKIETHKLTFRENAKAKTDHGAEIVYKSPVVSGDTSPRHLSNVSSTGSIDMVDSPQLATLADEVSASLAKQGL
In short: (§4)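 His-tagged full-length 2N4R tau from E. coli BL21(DE3) (pET-28a, 1 mM IPTG, 37 °C), BCA-quantified, stored −80 °C. 10 μM tau with 10 μM compound and 1 mM DTT in 1× PBS at 37 °C, aggregation started with 10 μM heparin (MW 6117), 10 μM ThT. Ex 440/em 490 nm, read every 4 min with 2 min shaking (600 rpm) before reading.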

[8] = molecular target: Microtubule-associated protein tau (Homo sapiens) (UniProt P10636); assay: Inhibition of heparin-induced recombinant full length His-tagged 2N4R tau self-aggregation (unknown origin) expressed in Escherichia coli BL21 (DE3) assessed as reduction in aggregate formation at 10 uM measured after 6 mins by ThT fluorescence assay relative to control; in short: as §4
Rattus norvegicus [9] = assay: Cognitive enhancing effect in Sprague-Dawley rat model of OA-induced dementia assessed as increase in time spent in virtual platform quadrant at 10 mg/kg, ip administered for 7 days by Morris water maze test; type: functional, organism-based; details: time 7.0 day; in short: as §2
Homo sapiens [10] = species: Homo sapiens; assay: Inhibition of acetyl-PHF6 amide self-aggregation (unknown origin) in pH 7.4 phosphate buffer at 10 uM and 25 degreeC measured every 1 min for 120 mins under shaking condition by ThT fluorescence assay relative to control
In short: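 AcPHF6 dissolved in HFIP, dried overnight, 1 mM water stock used at once. Final 100 μM peptide, 20 μM ThT, 10 μM compound (≤0.1% DMSO) in 50 mM phosphate buffer pH 7.4, 25 °C. Ex 440/em 490 nm read each minute for 120 min, 10 s shaking (400 rpm) before each read. Inhibition from mean signal at 50–60 min; ≥3 wells; mean ± SD of three experiments; DMSO negative control.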

Homo sapiens [11] = species: Homo sapiens; assay: Inhibition of acetyl-PHF6 amide self-aggregation (unknown origin) in pH 7.4 phosphate buffer assessed as absence of fibrillar material at 20 uM and 25 degreeC measured after 10 mins by phosphotungstic acid staining based TEM analysis
[12] = Acute toxicity in Sprague-Dawley rat model of OA-induced dementia assessed as effect on body weight at 5 to 10 mg/kg, ip administered for 14 days; details: in vivo, 336 h
L02 = assay: Cytotoxicity against human L02 cells assessed as effect on cell viability at <=40 uM measured after 24 hrs by MTT assay; type: cell-based; details: l02, 24 h; in short: as §1
SH-SY5Y = assay: Cytotoxicity against human SH-SY5Y cells assessed as reduction in cell survival at 30 uM measured after 24 hrs by MTT assay; type: cell-based; in short: as §1
[13] = Toxicity in Sprague-Dawley rat model of OA-induced dementia assessed as effect on swimming speed at 5 to 10 mg/kg, ip administered for 7 days; type: organism-based; details: in vivo, 168 h, dose 5-10 mg/kg, time 7 day; in short: as §3
Rattus norvegicus [14] = assay: Cognitive enhancing effect in Sprague-Dawley rat model of OA-induced dementia assessed as average escape latency time to hidden platform at 5 to 10 mg/kg, ip administered for 7 days by Morris water maze test (reference value: 12.5 to 37.2 sec); type: functional; details: dose 5-10 mg/kg; time 7 day; in short: as §2

## CC(=O)c1c(O)c(C)c(O)c2c1OC1=Cc3c(c(C)nn3-c3ccc(C(=O)O)cc3)C(=O)[C@@]12C
BV-2 [1]
  Activity: Non-Toxic
BV-2 [2]
  inhibition at 10 µM: 41%
Rattus norvegicus [3]
  Activity: Active
[4]
  Activity: Non-Toxic
Homo sapiens [5]
  inhibition: Active
Homo sapiens [6]
  inhibition: Active
[7]
  inhibition: Active
[8]
  inhibition: 50%
Rattus norvegicus [9]
  Activity: Active
Homo sapiens [10]
  inhibition: 51.7%
Homo sapiens [11]
  inhibition: Active
[12]
  Activity: Non-Toxic
L02
  Activity: Non-Toxic
SH-SY5Y
  Activity: Toxic
[13]
  Activity: Non-Toxic
Rattus norvegicus [14]
  Time: 18.5 s

— ChEMBL document CHEMBL4706486, “Usnic acid derivatives as tau-aggregation and neuroinflammation inhibitors” (Eur J Med Chem, 2020)
